Source: ChEMBL document CHEMBL3351594, “Cytotoxic dimeric epipolythiodiketopiperazines from the ascomycetous fungus Preussia typharum” (J Nat Prod, 2014)
The source made the active and inactive calls. No cut-off for these calls is given here.

Legend:
[1] = test system: KM12; test: Cytotoxicity against human KM12 cells by SRB method; type: functional
Procedure, shortened: (§1)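 NCI-60 in vitro drug screening panel. Values are the molar concentrations giving 50% growth inhibition (GI50) and total growth inhibition (TGI).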

[2] = test system: RPMI-8226; test: Cytotoxicity against human RPMI8226 cells by SRB method; type: functional; procedure, shortened: as §1
[3] = Cytotoxicity against human HCT116 cells by SRB method; type: functional; procedure, shortened: as §1
[4] = test system: IGROV-1; test: Cytotoxicity against human IGROV1 cells by SRB method; type: functional; procedure, shortened: as §1
[5] = test system: MDA-MB-231; test: Cytotoxicity against human MDA-MB-231 cells by SRB method; type: functional; procedure, shortened: as §1
[6] = test system: BT-549; test: Cytotoxicity against human BT549 cells by SRB method; type: functional; procedure, shortened: as §1
[7] = test system: NCI-H460; test: Cytotoxicity against human NCI-H460 cells by SRB method; type: functional; procedure, shortened: as §1
[8] = Cytotoxicity against human OVCAR3 cells by SRB method; type: functional; procedure, shortened: as §1
[9] = test system: SK-MEL-2; test: Cytotoxicity against human SK-MEL-2 cells by SRB method; type: functional; procedure, shortened: as §1
[10] = Cytotoxicity against human HCT15 cells by SRB method; type: functional; procedure, shortened: as §1
[11] = Cytotoxicity against human Hs578T cells by SRB method; type: functional; conditions: Hs-578T; procedure, shortened: as §1
[12] = test system: NCI-H522; test: Cytotoxicity against human NCI-H522 cells by SRB method; type: functional; procedure, shortened: as §1
[13] = Cytotoxicity against human EKVX cells by SRB method; type: functional; procedure, shortened: as §1
[14] = test system: MDA-MB-435; test: Cytotoxicity against human MDA-MB-435 cells by SRB method; type: functional; procedure, shortened: as §1
[15] = test system: NCI-H23; test: Cytotoxicity against human NCI-H23 cells by SRB method; type: functional; procedure, shortened: as §1
[16] = test system: HOP-92; test: Cytotoxicity against human HOP92 cells by SRB method; type: functional; procedure, shortened: as §1
[17] = test system: Mus musculus; test: Toxicity in athymic nude mouse xenografted with human UACC62 cells assessed as rapid and persistent weight loss at 2 mg/kg, ip; type: organism-based, UACC-62; design: dose 2 mg/kg, route intraperitoneal; conditions: in vivo
[18] = test system: NCI-H322M; test: Cytotoxicity against human NCI-H322M cells by SRB method; type: functional; procedure, shortened: as §1
[19] = Cytotoxicity against human PC3 cells by SRB method; type: functional; procedure, shortened: as §1
[20] = Cytotoxicity against human OVCAR8 cells by SRB method; type: functional; procedure, shortened: as §1
[21] = test system: SNB-75; test: Cytotoxicity against human SNB75 cells by SRB method; type: functional
Procedure, shortened: (§2)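 NCI-60 in vitro screen panel of human tumor lines; GI50 (molar concentration giving 50% growth inhibition) and TGI (total growth inhibition) taken from dose–response data.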

[22] = test system: MOLT-4; test: Cytotoxicity against human MOLT4 cells by SRB method; type: functional; procedure, shortened: as §1
[23] = test system: SNB-19; test: Cytotoxicity against human SNB19 cells by SRB method; type: functional; procedure, shortened: as §2
[24] = test system: SW-620; test: Cytotoxicity against human SW620 cells by SRB method; type: functional; procedure, shortened: as §2
[25] = test system: ACHN; test: Cytotoxicity against human ACHN cells by SRB method; type: functional; procedure, shortened: as §1
[26] = Antitumor activity against human UACC62 cells xenografted in athymic nude mouse at 1.5 mg/kg, ip administered every 4 days relative to untreated control; type: functional, UACC-62; conditions: route intraperitoneal
Procedure, shortened: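 Female athymic nude mice received 2 × 10^6 UACC-62 cells sc into each flank, bilaterally. They were randomized at median tumor volume 150 mm3, n = 5 mice/group. Dosing was ip at 1.5 mg/kg every 4 days, in DMSO–Cremophor (1:1) diluted in 200 μL DPBS (DMSO and Cremophor ≤2.5% final). Tumors were measured twice weekly by caliper. T/C% = (treated final − initial mean volume) ÷ (untreated final − initial) × 100.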

[27] = test system: A498; test: Cytotoxicity against human A498 cells by SRB method; type: functional; procedure, shortened: as §1
[28] = Cytotoxicity against human SKOV3 cells by SRB method; type: functional; conditions: SK-OV-3
Procedure, shortened: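 SRB assay in SK-OV-3 cells; percent cell growth per Boyd et al.; GI50, TGI and LC50 fitted from dose–response curves of percent growth; mean ± SE, n = 3 or 4 independent experiments.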

[29] = test system: 786-0; test: Cytotoxicity against human 786-0 cells by SRB method; type: functional; procedure, shortened: as §1
[30] = Cytotoxicity against human MIAPaCa2 cells after 24 hrs by MTT assay; type: functional, cell-based; conditions: MIA PaCa-2, 24 h
[31] = test system: HeLa; test: Increase in H3K9 methylation in human HeLa cells assessed as high H3K9me3 expression at 200 nM after 1 to 24 hrs by immunoblotting analysis; type: functional, cell-based
Procedure, shortened: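 HeLa cells treated with vehicle or 200 nM for 1–24 h; log-phase cells lysed with protease inhibitors, equal protein by SDS-PAGE, PVDF transfer, probed for H3K9me3 and actin, ECL detection.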

[32] = Cytotoxicity against human UO31 cells by SRB method; type: functional; procedure, shortened: as §2
[33] = Cytotoxicity against human OVCAR5 cells by SRB method; type: functional; procedure, shortened: as §1
[34] = test system: HT-29; test: Cytotoxicity against human HT-29 cells by SRB method; type: functional; procedure, shortened: as §1
[35] = read-out: LC50 (the source's name)

Molecule `CC(C)[C@@]12SS[C@]3(C(=O)N1C)[C@@H](O)[C@]1(C45c6ccccc6N[C@H]4N4C(=O)[C@@]6(CO)SS[C@@]4(C(=O)N6C)[C@H]5O)c4ccccc4N[C@@H]1N3C2=O` (stereo partly drawn) has a GI50 [1] of 19.5 nM, a TGI [1] of 87.1 nM and a CC50 [1, 35] of 295 nM. It also gave a GI50 [2] of 12.3 nM, a TGI [2] of 34.7 nM and a CC50 [2, 35] greater than 50000 nM. The GI50 ([3]; HCT-116) was 12.3 nM, the TGI ([3]; HCT-116) was 51.3 nM and the CC50 ([3]; HCT-116, read-out: LC50 (the source's name)) was 162 nM. The GI50 [4] was 24.5 nM, the TGI [4] was 100 nM and the CC50 [4, 35] was 339 nM. The GI50 [5] was 18.6 nM, the TGI [5] was 70.8 nM and the CC50 [5, 35] was 324 nM. The GI50 [6] was 14.8 nM, the TGI [6] was 66.1 nM and the CC50 [6, 35] was 209 nM. The GI50 [7] was 20.9 nM, the TGI [7] was 75.9 nM and the CC50 [7, 35] was 246 nM. For the same molecule, the GI50 ([8]; OVCAR-3) was 10.7 nM, the TGI ([8]; OVCAR-3) was 26.3 nM and the CC50 ([8]; OVCAR-3, read-out: LC50 (the source's name)) was 85.1 nM. For the same molecule, the GI50 [9] was 9.8 nM, the TGI [9] was 20.4 nM and the CC50 [9, 35] was 43.7 nM. The GI50 ([10]; HCT-15) was 17 nM, the TGI ([10]; HCT-15) was 89.1 nM and the CC50 ([10]; HCT-15, read-out: LC50 (the source's name)) was 479 nM. For the same molecule, the GI50 [11] was 26.3 nM, the TGI [11] was 447 nM and the GI50 [12] was 8.5 nM. For the same molecule, the TGI [12] was 17.8 nM, the CC50 [12, 35] was 38 nM and the GI50 [13] was 28.2 nM. The TGI [13] was 257 nM, the CC50 [13, 35] was 2040 nM and the GI50 [14] was 10.7 nM. The TGI [14] was 28.8 nM, the CC50 [14, 35] was 120 nM and the GI50 [15] was 16.2 nM. It also gave a TGI [15] of 56.2 nM, a CC50 [15, 35] of 234 nM and a GI50 [16] of 11 nM. For the same molecule, the TGI [16] was 28.8 nM, the CC50 [16, 35] was 112 nM and the Activity [17] was “Toxic”. For the same molecule, the GI50 [18] was 20 nM, the TGI [18] was 102 nM and the CC50 [18, 35] was 490 nM. The GI50 ([19]; PC-3) was 15.5 nM, the TGI ([19]; PC-3) was 60.3 nM and the CC50 ([19]; PC-3, read-out: LC50 (the source's name)) was 209 nM. The GI50 ([20]; OVCAR-8) was 9.5 nM, the TGI ([20]; OVCAR-8) was 19.1 nM and the CC50 ([20]; OVCAR-8, read-out: LC50 (the source's name)) was 38 nM. It also gave a GI50 [21] of 13.5 nM, a TGI [21] of 50.1 nM and a CC50 [21, 35] of 158 nM. For the same molecule, the GI50 [22] was 13.2 nM, the TGI [22] was 67.6 nM and the CC50 [22, 35] was greater than 50000 nM. For the same molecule, the GI50 [23] was 112 nM, the TGI [23] was 513 nM and the CC50 [23, 35] was 1660 nM. For the same molecule, the GI50 [24] was 8.3 nM, the TGI [24] was 31.6 nM and the CC50 [24, 35] was 129 nM. It also gave a GI50 [25] of 15.5 nM, a TGI [25] of 60.3 nM and a CC50 [25, 35] of 234 nM. It also gave a T/C [26] of 67%, a GI50 [27] of 9.8 nM and a TGI [27] of 28.2 nM. For the same molecule, the CC50 [27, 35] was 105 nM, the GI50 [28] was 11.5 nM and the LC50 [28] was 190 nM. It also gave a TGI [28] of 33.9 nM, a GI50 [29] of 11.7 nM and a TGI [29] of 26.3 nM. The CC50 [29, 35] was 70.8 nM, the IC50 [30] was 6.6 nM and the Activity [31] was “Active”. The GI50 ([32]; UO-31) was 9.8 nM, the TGI ([32]; UO-31) was 26.3 nM and the CC50 ([32]; UO-31, read-out: LC50 (the source's name)) was 100 nM. For the same molecule, the GI50 ([33]; OVCAR-5) was 52.5 nM, the TGI ([33]; OVCAR-5) was 138 nM and the CC50 ([33]; OVCAR-5, read-out: LC50 (the source's name)) was 363 nM. It also gave a GI50 [34] of 5.6 nM, a TGI [34] of 13.5 nM and a CC50 [34, 35] of 32.4 nM.
